ChEMBL document CHEMBL1255460, “Cyclotide interactions with the nematode external surface” (Antimicrob Agents Chemother, 2010)
Active and inactive are the calls of the source. The rule behind the calls is not given here.

Assays:
Type in all cases: functional, organism-based
Haemonchus contortus [1] = assay: Antiparasitic activity against adult Haemonchus contortus assessed as decrease in motility
Procedure, shortened: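 Adult worms in groups of 10 in RPMI-based medium at 37°C, given ivermectin in DMSO at 0.1 to 100 nM, with 0.2% DMSO controls. Motility scored 30 h after start, using the O'Grady and Kotze system. Triplicate.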

Haemonchus contortus [2] = assay: Antiparasitic activity against adult Haemonchus contortus assessed as [3H]inulin uptake at 10 nM
Procedure, shortened: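 Adult females taken from sheep abomasa 10 to 15 weeks postinfection, held in RPMI 1640-based medium (pH 6.8) at 37°C, in groups of 10. Ivermectin in DMSO given at 0.1 to 100 nM; DMSO-only controls at 0.2% final. [3H]inulin (4 μCi/ml final) added after 6 h. After a further 24 h, worms solubilized in 0.5 M KOH at 50°C overnight, neutralized, and radioactivity counted. Done in triplicate.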

Haemonchus contortus [3] = assay: Antiparasitic activity against adult Haemonchus contortus assessed as [3H]inulin uptake at 1000 nM
Haemonchus contortus [4] = assay: Antiparasitic activity against adult Haemonchus contortus assessed as reduction in FITC-dextran uptake at 10 nM after 24 hrs
Procedure, shortened: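 Groups of about 10 adult worms held 6 h with or without 10 nM ivermectin. FITC-dextran (40 kDa, 5 mg/ml final) then added. After 24 h, worms washed in PBS, fixed in 10% formalin, and photographed under white and UV light as a measure of feeding.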

Haemonchus contortus [5] = assay: Antiparasitic activity against adult Haemonchus contortus pharyngeal ligation model assessed as decrease [3H]inulin uptake at 10 nM

IVERMECTIN was tested, and the Activity (Haemonchus contortus [1]) was “Dose-dependent effect”, the Activity (Haemonchus contortus [2]) was “inactive” and the Activity (Haemonchus contortus [3]) was “inactive”. For the same sequence, the Activity (Haemonchus contortus [4]) was “Active” and the Activity (Haemonchus contortus [5]) was “Active”.
